Assay results from ChEMBL document CHEMBL5661979, “Pharmacological inhibition of BMK1 suppresses tumor growth through promyelocytic leukemia protein” (Cancer Cell, 2010).

What was measured:
[1] = target: Serine/threonine-protein kinase PLK4 (Homo sapiens) (UniProt O00444); test: Inhibition of PLK4 (unknown origin) assessed as remaining activity at 10 uM by ATP-competition binding assay relative to control
[2] = target: Tyrosine-protein kinase Lyn (Homo sapiens, UniProt P07948); test: Inhibition of LYN in human HeLa cells lysate pre incubated for 15 mins followed by ATP acyl phosphate probe addition and measured after 10 mins by LC-MS/MS analysis; type: subcellular
Sequence of Tyrosine-protein kinase Lyn (P07948 whole entry): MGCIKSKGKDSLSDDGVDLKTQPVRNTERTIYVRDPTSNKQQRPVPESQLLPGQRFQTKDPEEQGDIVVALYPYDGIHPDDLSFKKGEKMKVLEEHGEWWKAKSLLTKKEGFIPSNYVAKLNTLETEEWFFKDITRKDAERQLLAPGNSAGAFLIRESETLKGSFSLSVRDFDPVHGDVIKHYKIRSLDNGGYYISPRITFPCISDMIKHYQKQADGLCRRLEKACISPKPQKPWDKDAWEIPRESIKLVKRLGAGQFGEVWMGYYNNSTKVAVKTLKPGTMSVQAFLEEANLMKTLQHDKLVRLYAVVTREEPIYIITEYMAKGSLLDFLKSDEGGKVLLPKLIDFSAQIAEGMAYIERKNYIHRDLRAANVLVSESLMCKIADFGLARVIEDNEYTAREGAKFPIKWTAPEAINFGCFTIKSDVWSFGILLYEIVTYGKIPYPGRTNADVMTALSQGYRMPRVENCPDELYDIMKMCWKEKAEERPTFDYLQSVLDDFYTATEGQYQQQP

[3] = target: Mitogen-activated protein kinase kinase kinase 7 (Homo sapiens, UniProt O43318); test: Inhibition of TAK1 in human HeLa cells lysate pre incubated for 15 mins followed by ATP acyl phosphate probe addition and measured after 10 mins by LC-MS/MS analysis; type: subcellular
Sequence of Mitogen-activated protein kinase kinase kinase 7 (O43318 whole entry): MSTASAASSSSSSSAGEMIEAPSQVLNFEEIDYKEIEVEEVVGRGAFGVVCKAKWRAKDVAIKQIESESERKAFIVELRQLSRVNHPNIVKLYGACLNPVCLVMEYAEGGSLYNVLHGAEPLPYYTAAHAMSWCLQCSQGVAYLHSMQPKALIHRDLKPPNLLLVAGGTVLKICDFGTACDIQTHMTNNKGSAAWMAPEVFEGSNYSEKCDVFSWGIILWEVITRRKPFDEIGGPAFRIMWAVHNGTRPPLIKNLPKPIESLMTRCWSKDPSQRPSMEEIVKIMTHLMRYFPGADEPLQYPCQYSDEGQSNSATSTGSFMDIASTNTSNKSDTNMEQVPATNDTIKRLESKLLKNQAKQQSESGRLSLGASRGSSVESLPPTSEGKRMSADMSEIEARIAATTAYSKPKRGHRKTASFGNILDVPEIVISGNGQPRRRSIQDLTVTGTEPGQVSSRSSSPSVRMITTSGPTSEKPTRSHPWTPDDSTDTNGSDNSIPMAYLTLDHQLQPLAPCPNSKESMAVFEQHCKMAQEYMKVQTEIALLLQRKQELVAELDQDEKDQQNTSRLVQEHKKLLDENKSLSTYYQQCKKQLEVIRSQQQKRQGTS

[4] = target: Calcium/calmodulin-dependent protein kinase type 1D (Homo sapiens, UniProt Q8IU85); test: Inhibition of CAMK1d in human HeLa cells lysate pre incubated for 15 mins followed by ADP acyl phosphate probe addition and measured after 10 mins by LC-MS/MS analysis; type: subcellular
Sequence of Calcium/calmodulin-dependent protein kinase type 1D (Q8IU85 whole entry, the tested form may be a part): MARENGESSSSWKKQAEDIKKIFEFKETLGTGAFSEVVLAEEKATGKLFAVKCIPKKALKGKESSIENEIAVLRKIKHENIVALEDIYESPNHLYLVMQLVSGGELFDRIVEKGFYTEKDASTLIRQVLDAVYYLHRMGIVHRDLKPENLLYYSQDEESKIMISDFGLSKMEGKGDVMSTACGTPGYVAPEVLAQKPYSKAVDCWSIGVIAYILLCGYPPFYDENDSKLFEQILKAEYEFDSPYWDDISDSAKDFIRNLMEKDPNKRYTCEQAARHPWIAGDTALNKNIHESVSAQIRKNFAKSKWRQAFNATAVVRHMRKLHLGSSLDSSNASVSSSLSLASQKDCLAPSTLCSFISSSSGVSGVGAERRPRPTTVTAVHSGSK
How it was run: (§1)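 KiNativ-type profiling in HeLa lysate (5 mg/mL total protein). Lysate preincubated 15 min with inhibitor at 50, 10, 2, 0.8 or 0 μM, then ATP or ADP acylphosphate probe added (5 μM final) for 10 min. Reaction stopped with urea and analysed by targeted MS, using up to four fragment ions per kinase peptide-probe conjugate. % inhibition calculated against untreated lysate. Duplicate reactions.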

[5] = target: Cyclin-dependent kinase 2 (Homo sapiens, UniProt P24941); test: Inhibition of CDK2 K2 site in human HeLa cells lysate pre incubated for 15 mins followed by ADP acyl phosphate probe addition and measured after 10 mins by LC-MS/MS analysis; type: subcellular
How it was run: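 KiNativ profiling in HeLa lysate (5 mg/mL total protein). Lysate incubated 15 min with inhibitor at 50, 10, 2, 0.8 or 0 μM. ATP or ADP acylphosphate probe then added (5 μM final) and reacted 10 min. Reaction stopped with urea and analysed by targeted MS, using up to four fragment ions per kinase peptide-probe conjugate. % inhibition taken against untreated lysate. Run in duplicate.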

[6] = Inhibition of PCTAIRE2/PCTAIRE3 in human HeLa cells lysate pre incubated for 15 mins followed by ADP acyl phosphate probe addition and measured after 10 mins by LC-MS/MS analysis; type: subcellular
[7] = Inhibition of MSK1/2 in human HeLa cells lysate at 10 uM pre incubated for 15 mins followed by ADP acyl phosphate probe addition and measured after 10 mins by LC-MS/MS analysis relative to control; details: 25 min, condition cancer
[8] = target: T1, Serine/threonine-protein kinase Nek9 (Homo sapiens) (UniProt Q8TD19); test: Inhibition of NEK9 in human HeLa cells lysate at 50 uM pre incubated for 15 mins followed by ATP acyl phosphate probe addition and measured after 10 mins by LC-MS/MS analysis relative to control; type: subcellular; details: time 25.0 min
T1 sequence (whole entry): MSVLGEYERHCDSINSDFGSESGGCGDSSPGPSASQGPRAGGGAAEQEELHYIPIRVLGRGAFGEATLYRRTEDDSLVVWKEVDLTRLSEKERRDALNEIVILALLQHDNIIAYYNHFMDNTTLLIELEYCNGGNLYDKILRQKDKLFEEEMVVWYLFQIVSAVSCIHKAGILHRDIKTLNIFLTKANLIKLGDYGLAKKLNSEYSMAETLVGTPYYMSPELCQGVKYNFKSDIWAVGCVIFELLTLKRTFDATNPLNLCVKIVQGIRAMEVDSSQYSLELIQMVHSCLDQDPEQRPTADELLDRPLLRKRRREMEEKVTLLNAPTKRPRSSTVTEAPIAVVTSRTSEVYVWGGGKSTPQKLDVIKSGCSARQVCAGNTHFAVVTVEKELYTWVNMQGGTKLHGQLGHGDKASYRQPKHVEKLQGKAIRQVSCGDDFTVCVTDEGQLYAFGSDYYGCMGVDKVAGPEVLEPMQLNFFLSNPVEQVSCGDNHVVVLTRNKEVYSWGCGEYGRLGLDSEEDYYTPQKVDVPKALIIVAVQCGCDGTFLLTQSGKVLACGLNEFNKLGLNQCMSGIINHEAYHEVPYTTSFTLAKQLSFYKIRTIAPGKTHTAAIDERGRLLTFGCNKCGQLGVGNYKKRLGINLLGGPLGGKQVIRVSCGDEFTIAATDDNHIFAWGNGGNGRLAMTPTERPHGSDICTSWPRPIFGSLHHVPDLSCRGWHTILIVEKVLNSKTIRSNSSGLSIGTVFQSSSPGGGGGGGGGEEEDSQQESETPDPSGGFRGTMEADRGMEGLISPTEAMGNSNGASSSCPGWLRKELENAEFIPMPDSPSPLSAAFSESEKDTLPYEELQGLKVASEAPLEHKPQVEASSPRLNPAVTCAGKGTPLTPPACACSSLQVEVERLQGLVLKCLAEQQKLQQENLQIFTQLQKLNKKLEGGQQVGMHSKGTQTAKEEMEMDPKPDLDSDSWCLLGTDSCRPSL

[9] = target: T2, Serine/threonine-protein kinase A-Raf (Homo sapiens) (UniProt P10398); test: Inhibition of ARAF in human HeLa cells lysate at 10 uM pre incubated for 15 mins followed by ATP acyl phosphate probe addition and measured after 10 mins by LC-MS/MS analysis relative to control; type: subcellular; details: time 25.0 min; how it was run: as §1
T2 sequence (whole entry): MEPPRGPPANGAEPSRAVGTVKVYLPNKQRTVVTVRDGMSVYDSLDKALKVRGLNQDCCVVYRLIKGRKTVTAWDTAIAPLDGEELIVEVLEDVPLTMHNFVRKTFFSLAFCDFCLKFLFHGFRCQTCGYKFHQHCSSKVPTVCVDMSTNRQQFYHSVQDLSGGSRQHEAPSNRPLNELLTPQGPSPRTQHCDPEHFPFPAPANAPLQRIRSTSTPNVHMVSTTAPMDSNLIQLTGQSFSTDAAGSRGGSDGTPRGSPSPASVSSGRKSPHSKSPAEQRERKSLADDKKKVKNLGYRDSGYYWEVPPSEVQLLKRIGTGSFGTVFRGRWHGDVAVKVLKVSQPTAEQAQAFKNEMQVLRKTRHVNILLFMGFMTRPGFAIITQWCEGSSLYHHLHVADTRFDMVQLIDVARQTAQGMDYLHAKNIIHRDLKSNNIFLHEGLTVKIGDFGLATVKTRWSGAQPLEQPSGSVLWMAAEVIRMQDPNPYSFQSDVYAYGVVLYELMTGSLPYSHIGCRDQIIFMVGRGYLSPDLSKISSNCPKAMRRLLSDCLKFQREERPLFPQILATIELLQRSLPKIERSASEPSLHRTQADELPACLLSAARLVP

[10] = target: Serine/threonine-protein kinase WNK1 (Homo sapiens, UniProt Q9H4A3); test: Inhibition of Wnk1 in human HeLa cells lysate at 10 uM pre incubated for 15 mins followed by ATP acyl phosphate probe addition and measured after 10 mins by LC-MS/MS analysis relative to control; type: subcellular; details: time 25.0 min
Sequence of Serine/threonine-protein kinase WNK1 (Q9H4A3 whole entry, looked up): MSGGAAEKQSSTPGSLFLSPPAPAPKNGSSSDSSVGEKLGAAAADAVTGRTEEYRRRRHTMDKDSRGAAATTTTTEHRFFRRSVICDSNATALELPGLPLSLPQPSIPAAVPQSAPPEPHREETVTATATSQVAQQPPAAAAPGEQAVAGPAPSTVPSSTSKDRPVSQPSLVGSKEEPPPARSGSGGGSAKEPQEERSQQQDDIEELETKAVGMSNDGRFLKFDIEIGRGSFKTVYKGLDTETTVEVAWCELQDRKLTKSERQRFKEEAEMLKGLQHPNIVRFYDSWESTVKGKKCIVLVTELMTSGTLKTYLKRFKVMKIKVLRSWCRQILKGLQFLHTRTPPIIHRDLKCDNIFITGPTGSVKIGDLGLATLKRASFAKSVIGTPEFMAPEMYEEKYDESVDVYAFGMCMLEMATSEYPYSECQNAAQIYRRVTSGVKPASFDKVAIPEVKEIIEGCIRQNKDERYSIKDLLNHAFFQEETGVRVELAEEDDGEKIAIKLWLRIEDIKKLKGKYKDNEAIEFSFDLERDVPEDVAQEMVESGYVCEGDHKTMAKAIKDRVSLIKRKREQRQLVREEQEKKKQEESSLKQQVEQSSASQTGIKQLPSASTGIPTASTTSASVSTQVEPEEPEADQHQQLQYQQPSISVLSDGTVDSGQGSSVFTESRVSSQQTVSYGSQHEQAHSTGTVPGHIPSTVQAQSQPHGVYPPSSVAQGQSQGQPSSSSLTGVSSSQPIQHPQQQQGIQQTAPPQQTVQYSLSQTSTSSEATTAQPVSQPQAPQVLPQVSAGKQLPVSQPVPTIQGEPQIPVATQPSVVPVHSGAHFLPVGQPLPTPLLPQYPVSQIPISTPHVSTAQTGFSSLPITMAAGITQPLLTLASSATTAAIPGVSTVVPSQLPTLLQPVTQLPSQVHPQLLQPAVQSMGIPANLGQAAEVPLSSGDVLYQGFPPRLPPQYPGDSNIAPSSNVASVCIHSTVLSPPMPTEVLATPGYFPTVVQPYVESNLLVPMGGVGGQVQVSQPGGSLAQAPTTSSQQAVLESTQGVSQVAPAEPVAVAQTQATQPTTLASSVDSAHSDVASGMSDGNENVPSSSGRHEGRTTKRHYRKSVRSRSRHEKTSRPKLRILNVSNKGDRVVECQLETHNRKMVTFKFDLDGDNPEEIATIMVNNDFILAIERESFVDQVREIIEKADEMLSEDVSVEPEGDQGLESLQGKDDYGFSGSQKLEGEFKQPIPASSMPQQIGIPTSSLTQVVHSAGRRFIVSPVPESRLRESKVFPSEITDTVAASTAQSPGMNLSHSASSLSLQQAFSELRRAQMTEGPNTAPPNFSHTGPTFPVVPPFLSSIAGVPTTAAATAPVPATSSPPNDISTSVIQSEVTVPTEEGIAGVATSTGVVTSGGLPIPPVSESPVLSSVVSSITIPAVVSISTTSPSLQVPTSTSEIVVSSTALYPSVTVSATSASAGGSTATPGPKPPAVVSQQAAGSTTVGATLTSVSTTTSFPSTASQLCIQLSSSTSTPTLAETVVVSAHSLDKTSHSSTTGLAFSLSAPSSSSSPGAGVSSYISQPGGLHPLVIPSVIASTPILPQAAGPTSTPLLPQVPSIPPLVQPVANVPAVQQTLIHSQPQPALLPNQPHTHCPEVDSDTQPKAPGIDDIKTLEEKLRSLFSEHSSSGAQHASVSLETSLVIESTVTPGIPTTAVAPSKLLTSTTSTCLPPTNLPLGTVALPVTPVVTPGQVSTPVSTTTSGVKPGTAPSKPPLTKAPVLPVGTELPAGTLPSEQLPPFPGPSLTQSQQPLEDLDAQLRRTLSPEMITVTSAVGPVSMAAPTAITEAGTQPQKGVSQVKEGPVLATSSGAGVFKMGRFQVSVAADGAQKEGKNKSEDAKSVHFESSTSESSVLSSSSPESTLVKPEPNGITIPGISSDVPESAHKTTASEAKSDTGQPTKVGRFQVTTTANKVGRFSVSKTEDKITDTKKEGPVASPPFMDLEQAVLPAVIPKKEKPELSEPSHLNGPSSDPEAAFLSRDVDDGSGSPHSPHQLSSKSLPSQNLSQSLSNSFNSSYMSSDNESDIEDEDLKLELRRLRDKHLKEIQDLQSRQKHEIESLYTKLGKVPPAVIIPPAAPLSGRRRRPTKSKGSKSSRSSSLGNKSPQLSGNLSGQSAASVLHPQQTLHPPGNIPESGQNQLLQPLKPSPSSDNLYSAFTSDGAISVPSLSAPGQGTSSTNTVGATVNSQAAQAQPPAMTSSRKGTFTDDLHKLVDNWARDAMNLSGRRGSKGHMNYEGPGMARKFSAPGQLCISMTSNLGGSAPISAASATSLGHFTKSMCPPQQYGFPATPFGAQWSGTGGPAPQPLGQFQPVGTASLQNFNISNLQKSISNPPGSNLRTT

[11] = target: p38 delta/gamma (Homo sapiens) (UniProt O15264+P53778); test: Inhibition of p38d/p38g in human HeLa cells lysate at 2 uM pre incubated for 15 mins followed by ATP acyl phosphate probe addition and measured after 10 mins by LC-MS/MS analysis relative to control; type: subcellular; details: time 25.0 min

Sequence of Serine/threonine-protein kinase PLK4 (Homo sapiens) (O00444 whole entry): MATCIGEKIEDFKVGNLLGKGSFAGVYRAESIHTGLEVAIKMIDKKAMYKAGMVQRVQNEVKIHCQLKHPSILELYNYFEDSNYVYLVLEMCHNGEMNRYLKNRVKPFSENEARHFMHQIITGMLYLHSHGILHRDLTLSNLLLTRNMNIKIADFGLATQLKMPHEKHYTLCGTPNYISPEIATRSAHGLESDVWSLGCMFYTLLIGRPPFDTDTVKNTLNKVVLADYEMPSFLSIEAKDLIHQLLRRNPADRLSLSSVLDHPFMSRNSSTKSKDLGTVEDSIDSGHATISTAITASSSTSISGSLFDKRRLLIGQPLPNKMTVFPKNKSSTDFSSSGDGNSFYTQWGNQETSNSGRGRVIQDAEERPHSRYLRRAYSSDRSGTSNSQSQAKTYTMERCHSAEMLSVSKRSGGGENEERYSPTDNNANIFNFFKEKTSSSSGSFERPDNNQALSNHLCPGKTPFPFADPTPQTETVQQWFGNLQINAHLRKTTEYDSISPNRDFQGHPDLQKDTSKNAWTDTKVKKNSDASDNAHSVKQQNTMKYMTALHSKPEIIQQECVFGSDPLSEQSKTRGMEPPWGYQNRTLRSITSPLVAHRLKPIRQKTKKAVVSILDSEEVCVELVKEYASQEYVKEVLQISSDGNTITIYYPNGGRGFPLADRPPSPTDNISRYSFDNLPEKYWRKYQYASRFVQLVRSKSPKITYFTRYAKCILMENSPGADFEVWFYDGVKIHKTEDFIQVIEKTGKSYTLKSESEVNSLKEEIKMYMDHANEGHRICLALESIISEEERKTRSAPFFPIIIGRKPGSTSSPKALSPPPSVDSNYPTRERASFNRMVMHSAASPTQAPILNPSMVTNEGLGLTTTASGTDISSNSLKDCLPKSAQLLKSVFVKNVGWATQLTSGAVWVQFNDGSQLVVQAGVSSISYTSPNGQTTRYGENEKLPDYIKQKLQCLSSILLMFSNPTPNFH

In the case of `CCOc1cc(N2CCC(O)CC2)ccc1Nc1ncc2c(n1)N(C)c1ccccc1C(=O)N2C`, the Activity [1] is reported as 2.8%, the IC50 [2] is reported as over 50 µM and the IC50 [3] is reported as over 50 µM. It also gave an IC50 [4] of over 50 µM, an IC50 [5] of over 50 µM and an IC50 [6] of over 50 µM. The inhibition at 10 µM [7] was 37.4%, the inhibition [8] was -1.6% and the inhibition [9] was 11.2%. The inhibition [10] was 6.9% and the inhibition [11] was 100%.
